Reference: ChEMBL document CHEMBL4513216, “Probing the Open Global Health Chemical Diversity Library for Multistage-Active Starting Points for Next-Generation Antimalarials” (ACS Infect Dis, 2020)

Experiment: Toxicity liver stage against HepG2, at 10uM
Type: cell-based
Design: test concentration 10 uM, cell line HepG2-A16-CD81EGFP
Conditions: human, HepG2-A16-CD81EGFP cells; read-out: INHIBITION
Summary of the method: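 Uninfected HepG2-A16-CD81EGFP cells, 3 × 10^3 per well, 1536-well, plated on prespotted compound at 10 μM final, parasite-free screening media added to match infected plates; puromycin 10 μM positive, DMSO 0.5% negative; run in parallel with 48 h PbLuc assay at 37 °C, 5% CO2; viability by CellTiter-Glo luminescence, normalized to controls.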

Row | Compound | cytotoxicity at 10 µM [%]
1 | Cc1ccc2[nH]c3c(c2c1)CN(C(=O)CN(C)CC1OCCO1)CC3 | 6.5
2 | Cc1cc(CN2CCN3C[C@H](c4ccccc4)[C@@H](CO)[C@H]3C2)on1 | 7.66
3 | COc1ccc(C2CC(=O)Oc3cc(C)[nH]c(=O)c32)cc1O (stereo unspecified) | -4.47
4 | CN(C)S(=O)(=O)c1ccc(-c2nc(C#N)c(NC3CC3)o2)o1 | -18.4
5 | CNC(=O)[C@H]1CC[C@@H]2[C@@H](CCN2C(=O)N(C)C)O1 | 6.86
6 | Cn1cc(-c2nc(C3CCN(S(C)(=O)=O)CC3)cc3c2ncn3C)cn1 | 1.39
7 | Cn1nc(CNC(=O)CC#N)c2c1CN(C(N)=O)CC2 | 3.8
8 | CC(=O)N1CCc2ncc(CNC(=O)C3CCC3)n2CC1 | 7.48
9 | COc1cc(N2C[C@H](C(=O)N3CCCC3)[C@@H]3CCO[C@@H]3C2)ncn1 | -0.211
10 | c1cc(-c2ccc3c(c2)C2(CC3)CCN(c3nncs3)CC2)ccn1 | 1.13
11 | O=C(NCc1ccc(Cl)cc1)C1CCCN(c2ccc3nncn3n2)C1 (stereo unspecified) | 6.44
12 | Cc1ccc(C(=O)N2CCCC3(CCCC(=O)N3C)C2)cc1F (stereo unspecified) | 4.12
13 | COc1cc(NC(=O)NCC2CCCO2)cc(OC)c1 (stereo unspecified) | 15.6
14 | CCn1cc(NC(=O)c2cc(C)nc(N3CCOCC3)n2)cn1 | 6
15 | Cc1c[nH]nc1C1CCCN1Cc1ccncc1 (stereo unspecified) | 13.1
16 | CNc1cc(C2CCN2c2ncccn2)nc(C)n1 (stereo unspecified) | 1.72
17 | CCCNC(=O)Nc1ncc(-c2cccnc2)s1 | 3.11
18 | COCCN1CCC(c2nc3cc(C)ccc3[nH]2)CC1 | -0.621
19 | Cc1cccc(NC(=O)c2cncc(C3CCNCC3)n2)n1 | 0.691
20 | NC1(CN2CCCCC2)CCCCC1 | 1.46
21 | CNc1cc(C2CCCN(C(=O)c3ccc(=O)[nH]n3)C2)ccn1 (stereo unspecified) | -11.8
22 | CN(C)c1cncc(C2CCN(CCO)CC2)n1 | 3.29
23 | O=C(CN1CCCC(c2noc(C3CC3)n2)C1)N1CCCC1 (stereo unspecified) | 1.87

Row | Compound | cytotoxicity at 10 µM [%]
24 | CC(NCc1cnn(C)c1)c1noc(-c2ccc(Cl)cc2)n1 (stereo unspecified) | 3.97
25 | O=C1CSc2ccc(C(=O)N3CCCC(n4ccnc4)C3)cc2N1 (stereo unspecified) | -8.44
26 | N#CCCN(CC1CCOC1)Cn1ccc(-c2ccccc2)n1 (stereo unspecified) | -3.8
27 | N#CCCN(CC1CCOC1)Cn1ccc(-c2cccs2)n1 (stereo unspecified) | 10.9
28 | CC(C)(NCc1cccc(C#N)c1)c1ccc2c(c1)OCO2 | 3.34
29 | CN(C)Cc1nc(C(C)(C)NC(=O)c2ccc3ccccc3c2)no1 | -2.22
30 | CN(Cc1ccccc1F)C(=O)c1cc(Cl)c[nH]1 | -5.45
31 | C=C(C)CN(c1cn[nH]c1)S(=O)(=O)c1cccc(C#N)c1 | 3.84
32 | CCN(CC)C(=O)N1CCN(CCc2ccncc2)CC1 | -38.9
33 | CSCc1ccc(CNCCN2CCOCC2)o1 | -0.583
34 | Cc1cc(NCCC(=O)NC2CCS(=O)(=O)C2)nc(-c2ccncc2)n1 (stereo unspecified) | -6.74
35 | COCCN1CCC(NC(=O)NCC2(c3ccccc3)CC2)C1 (stereo unspecified) | 0.814
36 | CCn1nc(C)c(CNC(=O)NCC(C)(O)c2ccsc2)c1C (stereo unspecified) | 7.59
37 | O=C(Nc1ccc(Cl)cn1)C1CCCN(Cc2ccccn2)C1 (stereo unspecified) | -10.5
38 | CS(=O)(=O)CCCC(=O)Nc1cc(Cl)c(Cl)cn1 | 2.69
39 | Cc1nn(C)c(N2CCCN(C)CC2)c1CNC(=O)CC(C)(C)C | 8
40 | O=C(NCCc1ccccn1)NC1CCN(c2ccccc2)C1=O (stereo unspecified) | -2.84
41 | Cc1csc(CNC(=O)NCC(O)c2ccc(F)cc2)n1 (stereo unspecified) | 12.1
42 | O=C(C(CNCc1cccc(O)c1)c1ccccc1)N1CCOCC1 (stereo unspecified) | -2.06
43 | N#Cc1cccc(S(=O)(=O)N2CCCCC2C(N)=O)c1 (stereo unspecified) | 0.645
44 | CNC(=O)C1CCC(NC(=O)c2cc(C3CC3)n(C(C)(C)C)n2)CC1 (stereo unspecified) | 4.74
45 | Cn1cnn(Cc2c(F)cccc2Br)c1=O | 4.48
46 | O=C(CCN1CCOC1=O)N(Cc1ccncc1)CC1CCCO1 (stereo unspecified) | 0.606

Row | Compound | cytotoxicity at 10 µM [%]
47 | CN(Cc1ccccc1)C(=O)CN1CCCC1c1cnn(C)c1 (stereo unspecified) | 6.91
48 | Cc1ccc(C(=O)N2CCOc3nc(C)ccc32)c(F)c1 | -2.71
49 | CCN1CCCN(S(=O)(=O)c2cnc3onc(C)c3c2)CC1 | 4.62
50 | CC(Cn1cccn1)NC(=O)c1ccsc1 (stereo unspecified) | -5.2
51 | Cc1cnc(CNC(=O)N(Cc2ccccc2)CC(C)(C)O)s1 | -3.22
52 | CCCS(=O)(=O)NC(=O)c1ccc(CC)o1 | -8.37
53 | CC(NC(=O)NCCN1CCCCCC1=O)c1ccc(Cl)s1 (stereo unspecified) | -0.331
54 | CC(Cc1ccco1)NC(=O)CSc1nnc[nH]1 (stereo unspecified) | 13
55 | Cc1cccc(S(=O)(=O)N2C[C@@H]3C[C@@H](c4nnc(C)[nH]4)O[C@@H]3C2)c1 | 9.59
56 | COCCN1C(=O)C[C@@H]2[C@H]1CCN2C(=O)COc1ccccc1 | -0.902
57 | COCc1cc(NCc2ccccc2-n2cncn2)ncn1 | -0.132
58 | O=C(c1cnn2ccccc12)N1CCCC(OCc2ccccn2)C1 (stereo unspecified) | -3.74
59 | CCOC(=O)CCNC(=O)N1CCCC(CNC(=O)c2ccco2)C1 (stereo unspecified) | 14.9
60 | CN1CCC(n2nc(Cc3cccc(Cl)c3)nc2Cn2cnnn2)CC1 | -12.4
61 | Cc1cc(CN2CCN(C(C)C)C(CCO)C2)[nH]n1 (stereo unspecified) | 4.86
62 | COCCn1cnnc1CNc1cc(C)nc2c(C)c(C)nn12 | -0.715
63 | Cc1cc(N[C@H]2CCCC[C@@H]2O)n2nccc2n1 | -1.42
64 | O=C(c1cc2ccccc2[nH]c1=O)N1CCC2(CCCNC2)C1 (stereo unspecified) | -4.66
65 | COc1cccc(-c2ncc(CN3CC[C@H](CO)[C@@H](O)C3)s2)c1 | 4.23
66 | CN(CC(=O)Nc1ccon1)S(=O)(=O)c1cc(Cl)ccc1Cl | 0.424
67 | COc1ccc2c(C(=O)N(C)C)cc(-c3cnc(N)nc3)nc2c1 | -3.3
68 | COCc1c(C(=O)N2CCCC(C(=O)c3ccccc3)C2)noc1C (stereo unspecified) | -2.54
69 | COc1cccc(CN2CCN(CC(C)C)C(=O)C2C)c1O (stereo unspecified) | 2.02

Row | Compound | cytotoxicity at 10 µM [%]
70 | COC(=O)c1cccc(S(=O)(=O)NC(=O)COC2CCCC2)c1 | -1.03
71 | Cc1cnn(C2CN(Cc3nc(-c4ccsc4)no3)C2)c1 | -3.88
72 | CCc1nc(CNc2ccc(C(=O)N3CCSCC3)cc2C)no1 | -6.99
73 | Cc1cc(CN(C)C2CCCN(c3cccnn3)C2)no1 (stereo unspecified) | -2.45
74 | O=C(NCC1COC2(CCOCC2)O1)c1csc(-c2cccc(Cl)c2)n1 (stereo unspecified) | -10.7
75 | Cc1nc2cc(O)nn2c(C)c1CCC(=O)NCc1cc(Br)cs1 | -3.04
76 | CC(=O)N(C)C(c1cccc(F)c1)c1ccccn1 (stereo unspecified) | -1.63
77 | Cn1ccc(C(=O)Nc2cc(F)ccc2OCC2CCCO2)cc1=O (stereo unspecified) | -1.59
78 | Cc1cc(C)c(CNC(=O)NCC(O)c2ccccc2)c(=O)[nH]1 (stereo unspecified) | -10
79 | NC(=O)CC1CCN(C(=O)NCc2ccc(-c3ccn[nH]3)cc2)CC1 | -2.38
80 | CCCc1n[nH]c(C2CN(C(=O)c3ccc4c(c3)COC4)CCO2)n1 (stereo unspecified) | -12.4
81 | CCNc1cc2c(nn1)CCN(C(=O)Cc1c(C)nn(C)c1C)C2 | -8.25
82 | COc1cc(C(=O)NS(=O)(=O)c2ccc(C#N)cc2)ccc1C | -6.56
83 | COc1ccc(C(=O)NS(=O)(=O)c2cccc(C#N)c2)cc1 | -2.97
84 | CCc1ncncc1C(=O)N1CCN(Cc2cscn2)CC1 | 0.512
85 | c1cncc(-c2noc(CN3CCn4c(nnc4C4CC4)C3)n2)c1 | -8.69
86 | Cc1nc2cc(=O)[nH]n2c(C)c1CC(=O)NCc1ccoc1 | -10.4
87 | CC(Cn1ccnc1)NC(=O)NCc1ccccn1 (stereo unspecified) | -6.66
88 | Cc1cnn(CC2CN(c3nnc(C)c(C)c3C#N)CCO2)c1 (stereo unspecified) | -5.25
89 | Cc1cnn(CC2CCCN2C(=O)c2cnc(-c3ccco3)s2)c1 (stereo unspecified) | -7.43
90 | COC(=O)c1cccn1C1CCN(Cc2nc3ccccc3o2)CC1 | 1.81
91 | CC(=O)Nc1nc(CN2CCOC(Cn3nc(C)cc3C)C2)cs1 (stereo unspecified) | 4.23
92 | CC1CN(C(=O)CN(Cc2ccccc2)C2CC2)CCO1 (stereo unspecified) | -16.1

Row | Compound | cytotoxicity at 10 µM [%]
93 | CN(Cc1cccc(F)c1)C(=O)CS(=O)(=O)Cc1ccc(Cl)c(Cl)c1 | -4.67
94 | CC(C(=O)N1CCCN(c2ncccc2C#N)CC1)n1ccnc1 (stereo unspecified) | -2.6
95 | COCC(=O)NC(C)Cc1cccc(OC)c1 (stereo unspecified) | -10.6
96 | CCCc1noc(CCC(=O)N2CCCC2c2noc(C3CC3)n2)n1 (stereo unspecified) | -9.98
97 | CCOc1ccnc(N2CCN(C(=O)c3cn[nH]c3CC)CC2)n1 | -6.69
98 | N[C@@H](Cc1ccccc1)c1nnc(S(=O)(=O)Cc2ccc(Cl)cc2)o1 | 14.2
99 | CCOC[C@H]1CC[C@H]2[C@H](CCN2Cc2c(C)noc2C)O1 | 3.23
100 | CNC(=O)CN1CC[C@H]2CN(C(=O)c3ccoc3)C[C@H]2C1 | -2.8
101 | COCC(=O)N1Cc2ccnn2CC(COCCN(C)C)C1 (stereo unspecified) | 6.82
102 | CS(=O)(=O)NCc1cnc2n1CCN(Cc1cccnc1)CC2 | 5.66
103 | N#Cc1ccccc1N1CC2(CCCCN2CC2CC2)CC1=O (stereo unspecified) | 10.7
104 | O=C(N1CCCC1)N1CCC2(CCN(Cc3ccccn3)C2=O)C1 (stereo unspecified) | 3.2
105 | Cn1cc(CN2CCC[C@]3(C[C@@H](Oc4ccccn4)CO3)C2)cn1 | 7.5
106 | Cc1noc(C)c1CN1CCCC2(C1)CN(c1nccs1)CCO2 (stereo unspecified) | 8.47
107 | Cc1ccc(CN2CCOC3(COCCN(S(C)(=O)=O)C3)C2)o1 (stereo unspecified) | 11.7
108 | O=C1COC2(CCN(S(=O)(=O)C3CC3)CC2)CN1c1cccnc1 | -1.69
109 | c1cnc(N2CCC3(CCN(CC4CCOC4)CC3)CC2)nc1 (stereo unspecified) | -1.22
110 | Fc1ccc(CN2CCC3(CC2)CC(c2cccnc2)CO3)cc1 (stereo unspecified) | -4.85
111 | COc1cccc(CC(=O)N2CC[C@@H](OC)[C@@H]2Cc2cccnc2)c1 | 3.71
